Results reported in ChEMBL document CHEMBL4043093, “2-Oxo-3, 4-dihydropyrimido[4, 5-d]pyrimidinyl derivatives as new irreversible pan fibroblast growth factor receptor (FGFR) inhibitors” (Eur J Med Chem, 2017).

What was measured:
[1] = target: Receptor-interacting serine/threonine-protein kinase 1 (Homo sapiens) (UniProt Q13546); assay: Inhibition of wild-type human partial length RIPK1 (M1 to K305 residues) expressed in Escherichia coli BL21 assessed as residual activity at 1000 nM after 30 mins by Kinomescan method relative to control
[2] = target: Mitogen-activated protein kinase 4 (Homo sapiens) (UniProt P31152); assay: Inhibition of wild-type human partial length ERK4 (M1 to L365 residues) expressed in Escherichia coli BL21 assessed as residual activity at 1000 nM after 30 mins by Kinomescan method relative to control
[3] = target: Mitogen-activated protein kinase kinase kinase 7 (Homo sapiens) (UniProt O43318); assay: Inhibition of wild-type human partial length TAK1 (M1 to Q303 residues) expressed in HEK293 cells assessed as residual activity at 1000 nM after 30 mins by Kinomescan method relative to control; type: cell-based
[4] = target: Serine/threonine-protein kinase LATS2 (Homo sapiens) (UniProt Q9NRM7); assay: Inhibition of wild-type human partial length LATS2 (Q641 to V1088 residues) expressed in HEK293 cells assessed as residual activity at 1000 nM after 30 mins by Kinomescan method relative to control; type: cell-based
[5] = target: Serine/threonine-protein kinase tousled-like 2 (Homo sapiens) (UniProt Q86UE8); assay: Inhibition of wild-type human partial length TLK2 (E424 to N749 residues) expressed in Escherichia coli BL21 assessed as residual activity at 1000 nM after 30 mins by Kinomescan method relative to control
[6] = target: Ankyrin repeat and protein kinase domain-containing protein 1 (Homo sapiens) (UniProt Q8NFD2); assay: Inhibition of wild-type human partial length ANKK1 (M1 to A305 residues) expressed in HEK293 cells assessed as residual activity at 1000 nM after 30 mins by Kinomescan method relative to control; type: cell-based
[7] = target: Muscle, skeletal receptor tyrosine-protein kinase (Homo sapiens) (UniProt O15146); assay: Inhibition of wild-type human partial length MUSK (M553 to V869 residues) expressed in Escherichia coli BL21 assessed as residual activity at 1000 nM after 30 mins by Kinomescan method relative to control
Homo sapiens = species: Homo sapiens; assay: Inhibition of human partial length FLT3 ITD/F691L double mutant expressed in Escherichia coli BL21 assessed as residual activity at 1000 nM after 30 mins by Kinomescan method relative to control
Summary of the method: (§1)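 KINOMEscan binding panel of 456 kinases, with the test compound at a single concentration of 1 µM. Read-out is Percent Control.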

[8] = test system: Leucine-rich repeat serine/threonine-protein kinase 2 (Homo sapiens), Q5S007 [G2019S]; assay: Inhibition of human partial length LRRK2 G2019S mutant (H970 to E2527 residues) expressed in HEK293 cells assessed as residual activity at 1000 nM after 30 mins by Kinomescan method relative to control; type: cell-based; summary of the method: as §1
[9] = target: Casein kinase II subunit alpha' (Homo sapiens) (UniProt P19784); assay: Inhibition of wild-type human full length CSNK2A2 (M1 to R350 residues) expressed in HEK293 cells assessed as residual activity at 1000 nM after 30 mins by Kinomescan method relative to control; type: cell-based
Summary of the method: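 Single-point screen at a fixed 1 µM, run within a 456-kinase DiscoveRx KINOMEscan panel. Each kinase's read-out is Percent Control, i.e. signal relative to a control without compound. Hits were scored by a Percent Control < 35 cut-off, and an S(35) selectivity score was calculated across the non-mutant kinases.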

[10] = target: Tyrosine-protein kinase SYK (Homo sapiens) (UniProt P43405); assay: Inhibition of wild-type human partial length SYK (D354 to N635 residues) expressed in Escherichia coli BL21 assessed as residual activity at 1000 nM after 30 mins by Kinomescan method relative to control
[11] = target: Ribosomal protein S6 kinase alpha-6 (Homo sapiens) (UniProt Q9UK32); assay: Inhibition of wild-type human partial length N-terminal RSK4 kinase domain 1 (M1 to E397 residues) expressed in HEK293 cells assessed as residual activity at 1000 nM after 30 mins by Kinomescan method relative to control; type: cell-based
[12] = target: Serine/threonine-protein kinase 33 (Homo sapiens) (UniProt Q9BYT3); assay: Inhibition of wild-type human full length STK33 (M1 to L514 residues) expressed in Escherichia coli BL21 assessed as residual activity at 1000 nM after 30 mins by Kinomescan method relative to control
[13] = target: Rho-associated protein kinase 2 (Homo sapiens) (UniProt O75116); assay: Inhibition of wild-type human partial length ROCK2 (M1 to T431 residues) expressed in HEK293 cells assessed as residual activity at 1000 nM after 30 mins by Kinomescan method relative to control; type: cell-based
[14] = target: PDGFRA (platelet-derived growth factor receptor alpha) (Homo sapiens, UniProt P16234); assay: Inhibition of wild-type human partial length PDGFRA (V575 to D1002 residues) expressed in HEK293 cells assessed as residual activity at 1000 nM after 30 mins by Kinomescan method relative to control; type: cell-based; details: read-out: Activity
[15] = target: Death-associated protein kinase 1 (Homo sapiens) (UniProt P53355); assay: Inhibition of wild-type human partial length DAPK1 (M1 to F296 residues) expressed in Escherichia coli BL21 assessed as residual activity at 1000 nM after 30 mins by Kinomescan method relative to control
[16] = Antiproliferative activity against human FGFR2-amplified SUM52 cells after 5 days by SRB assay; details: SUM52, 120 h
[17] = target: RAC-gamma serine/threonine-protein kinase (Homo sapiens) (UniProt Q9Y243); assay: Inhibition of wild-type human partial length AKT3 expressed in Escherichia coli BL21 assessed as residual activity at 1000 nM after 30 mins by Kinomescan method relative to control
[18] = target: Serine/threonine-protein kinase ULK1 (Homo sapiens) (UniProt O75385); assay: Inhibition of wild-type human partial length ULK1 (M1 to T309 residues) expressed in HEK293 cells assessed as residual activity at 1000 nM after 30 mins by Kinomescan method relative to control; type: cell-based
[19] = target: Phosphatidylinositol 4-phosphate 3-kinase C2 domain-containing subunit beta (Homo sapiens) (UniProt O00750); assay: Inhibition of wild-type human partial length PIK3C2B (M1 to L1634 residues) expressed in HEK293 cells assessed as residual activity at 1000 nM after 30 mins by Kinomescan method relative to control; type: cell-based
[20] = target: Serine/threonine-protein kinase DCLK3 (Homo sapiens) (UniProt Q9C098); assay: Inhibition of wild-type human partial length DCAMKL3 (E140 to V628 residues) expressed in Escherichia coli BL21 assessed as residual activity at 1000 nM after 30 mins by Kinomescan method relative to control
[21] = target: Mitogen-activated protein kinase kinase kinase kinase 5 (Homo sapiens) (UniProt Q9Y4K4); assay: Inhibition of wild-type human partial length MAP4K5 (M1 to P297 residues) expressed in Escherichia coli BL21 assessed as residual activity at 1000 nM after 30 mins by Kinomescan method relative to control

COc1cc(OC)c(Cl)c(N2Cc3cnc(Nc4ccc(F)cc4)nc3N(C3CCN(C(=O)/C=C/CN(C)C)CC3)C2=O)c1Cl
Activity [1]: 100%
Activity [2]: 94%
Activity [3]: 100%
Activity [4]: 100%
Activity [5]: 96%
Activity [6]: 96%
Activity [7]: 94%
Activity (Homo sapiens): 90%
Activity [8]: 98%
Activity [9]: 100%
Activity [10]: 100%
Activity [11]: 100%
Activity [12]: 100%
Activity [13]: 100%
activity at 0.5 h, 1 µM [14]: 62%
Activity [15]: 100%
IC50 [16]: 0.77 nM
Activity [17]: 96%
Activity [18]: 89%
Activity [19]: 89%
Activity [20]: 81%
Activity [21]: 82%
